In the M2OR odorant receptor database:

How the values were obtained:
Details in all cases: stereoisomer not certain
[1] = target: T1, OR10R2 (Homo sapiens) (UniProt Q8NGX6)
T1 sequence (whole entry): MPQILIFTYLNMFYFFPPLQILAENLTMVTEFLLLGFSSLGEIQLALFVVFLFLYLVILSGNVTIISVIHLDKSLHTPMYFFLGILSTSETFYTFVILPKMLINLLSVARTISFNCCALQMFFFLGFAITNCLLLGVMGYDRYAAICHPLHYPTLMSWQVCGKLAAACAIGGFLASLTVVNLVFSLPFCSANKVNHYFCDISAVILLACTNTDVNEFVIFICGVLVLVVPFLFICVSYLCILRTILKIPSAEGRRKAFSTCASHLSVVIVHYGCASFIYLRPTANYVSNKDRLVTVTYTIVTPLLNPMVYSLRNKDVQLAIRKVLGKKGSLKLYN
Procedure, shortened: (§1)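 Transient luciferase assays in mammalian cell lines were common, though methods varied by source. The values come from published papers and their supplementary material, with extra details from the original authors when needed. Responsive refers to a measured signal the original authors judged statistically different from baseline, and non-responsive (inactive) to the remainder.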

[2] = target: T2, OR10S1 (Homo sapiens) (UniProt Q8NGN2)
T2 sequence (whole entry): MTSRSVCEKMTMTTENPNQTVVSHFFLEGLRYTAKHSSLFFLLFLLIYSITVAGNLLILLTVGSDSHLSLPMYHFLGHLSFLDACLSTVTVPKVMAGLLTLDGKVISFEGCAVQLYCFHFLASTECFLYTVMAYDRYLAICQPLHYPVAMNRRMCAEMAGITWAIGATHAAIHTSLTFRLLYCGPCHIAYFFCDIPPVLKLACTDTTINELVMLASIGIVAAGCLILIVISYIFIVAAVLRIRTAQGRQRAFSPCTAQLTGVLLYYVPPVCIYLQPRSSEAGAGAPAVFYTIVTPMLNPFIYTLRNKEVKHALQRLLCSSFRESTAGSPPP
Procedure, shortened: as §1

[3] = target: T3, OR10T2 (Homo sapiens) (UniProt Q8NGX3)
T3 sequence (whole entry): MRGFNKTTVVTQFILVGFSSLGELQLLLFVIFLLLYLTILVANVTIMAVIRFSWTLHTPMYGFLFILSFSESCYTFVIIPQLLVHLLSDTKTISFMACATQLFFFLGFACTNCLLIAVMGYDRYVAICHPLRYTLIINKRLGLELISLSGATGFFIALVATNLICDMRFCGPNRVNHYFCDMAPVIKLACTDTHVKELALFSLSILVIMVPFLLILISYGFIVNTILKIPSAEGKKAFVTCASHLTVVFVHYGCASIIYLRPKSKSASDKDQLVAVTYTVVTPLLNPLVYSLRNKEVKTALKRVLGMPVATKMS
Procedure, shortened: as §1

[4] = target: T4, OR10V1 (Homo sapiens) (UniProt Q8NGI7)
T4 sequence (whole entry): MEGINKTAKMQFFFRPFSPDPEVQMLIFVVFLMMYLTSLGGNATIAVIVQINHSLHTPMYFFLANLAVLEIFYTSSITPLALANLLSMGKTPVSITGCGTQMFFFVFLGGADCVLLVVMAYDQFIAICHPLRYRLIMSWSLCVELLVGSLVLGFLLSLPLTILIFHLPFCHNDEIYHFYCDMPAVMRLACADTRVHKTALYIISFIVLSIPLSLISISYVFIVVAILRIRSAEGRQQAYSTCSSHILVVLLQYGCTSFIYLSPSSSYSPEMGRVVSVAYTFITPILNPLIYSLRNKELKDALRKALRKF
Procedure, shortened: as §1

[5] = target: T5, OR10W1 (Homo sapiens) (UniProt Q8NGF6)
T5 sequence (whole entry): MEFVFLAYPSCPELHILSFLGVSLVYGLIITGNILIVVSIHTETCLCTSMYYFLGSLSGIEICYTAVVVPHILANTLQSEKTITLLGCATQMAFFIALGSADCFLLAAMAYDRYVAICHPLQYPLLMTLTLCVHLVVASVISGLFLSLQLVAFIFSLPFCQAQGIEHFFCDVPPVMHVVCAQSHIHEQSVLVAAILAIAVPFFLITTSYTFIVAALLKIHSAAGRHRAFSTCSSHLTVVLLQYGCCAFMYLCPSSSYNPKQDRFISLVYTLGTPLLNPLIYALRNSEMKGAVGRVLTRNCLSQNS
Procedure, shortened: as §1

[6] = target: T6, OR10X1 (Homo sapiens) (UniProt Q8NGY0)
T6 sequence (whole entry): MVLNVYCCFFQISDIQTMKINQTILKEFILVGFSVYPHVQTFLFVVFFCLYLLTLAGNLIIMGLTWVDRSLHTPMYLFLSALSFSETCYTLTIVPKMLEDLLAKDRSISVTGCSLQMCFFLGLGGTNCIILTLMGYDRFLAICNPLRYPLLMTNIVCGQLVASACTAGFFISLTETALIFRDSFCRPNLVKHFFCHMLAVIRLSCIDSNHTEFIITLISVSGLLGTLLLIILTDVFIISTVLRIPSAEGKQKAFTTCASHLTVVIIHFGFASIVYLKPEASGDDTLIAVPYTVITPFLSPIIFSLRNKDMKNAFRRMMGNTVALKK
Procedure, shortened: as §1

[7] = target: T7, OR10Z1 (Homo sapiens) (UniProt Q8NGY1)
T7 sequence (whole entry): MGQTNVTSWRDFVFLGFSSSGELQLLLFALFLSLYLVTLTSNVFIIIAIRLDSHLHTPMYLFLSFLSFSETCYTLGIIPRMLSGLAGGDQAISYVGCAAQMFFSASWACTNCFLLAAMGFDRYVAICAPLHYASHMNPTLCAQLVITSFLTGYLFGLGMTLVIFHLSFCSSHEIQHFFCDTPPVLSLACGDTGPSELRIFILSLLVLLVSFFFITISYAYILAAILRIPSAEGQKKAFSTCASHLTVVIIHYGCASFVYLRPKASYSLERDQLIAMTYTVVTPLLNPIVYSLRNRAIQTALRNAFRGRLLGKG
Procedure, shortened: as §1

[8] = target: T8, OR11A1 (Homo sapiens) (UniProt Q9GZK7)
T8 sequence (whole entry): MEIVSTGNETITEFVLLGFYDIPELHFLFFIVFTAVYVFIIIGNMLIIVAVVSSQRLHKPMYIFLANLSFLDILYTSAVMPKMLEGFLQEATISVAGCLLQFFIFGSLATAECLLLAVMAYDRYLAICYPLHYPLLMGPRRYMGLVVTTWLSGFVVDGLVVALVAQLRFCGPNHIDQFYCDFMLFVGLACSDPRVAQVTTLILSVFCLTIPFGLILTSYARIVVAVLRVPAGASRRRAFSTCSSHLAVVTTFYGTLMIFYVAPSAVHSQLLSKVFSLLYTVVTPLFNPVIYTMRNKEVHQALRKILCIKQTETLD
Procedure, shortened: as §1

[9] = target: T9, OR11G2 (Homo sapiens) (UniProt Q8NGC1)
T9 sequence (whole entry): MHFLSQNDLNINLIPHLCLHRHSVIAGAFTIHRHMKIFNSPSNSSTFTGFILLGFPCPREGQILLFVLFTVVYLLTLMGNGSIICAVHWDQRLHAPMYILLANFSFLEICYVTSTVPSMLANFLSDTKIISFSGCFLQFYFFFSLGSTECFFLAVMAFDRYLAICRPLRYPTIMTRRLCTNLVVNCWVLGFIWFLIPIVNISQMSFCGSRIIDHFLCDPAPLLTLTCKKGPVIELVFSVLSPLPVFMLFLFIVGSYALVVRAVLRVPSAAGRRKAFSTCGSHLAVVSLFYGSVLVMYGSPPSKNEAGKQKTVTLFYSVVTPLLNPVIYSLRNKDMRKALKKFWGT
Procedure, shortened: as §1

[10] = target: T10, OR11H1 (Homo sapiens) (UniProt Q8NG94)
T10 sequence (whole entry): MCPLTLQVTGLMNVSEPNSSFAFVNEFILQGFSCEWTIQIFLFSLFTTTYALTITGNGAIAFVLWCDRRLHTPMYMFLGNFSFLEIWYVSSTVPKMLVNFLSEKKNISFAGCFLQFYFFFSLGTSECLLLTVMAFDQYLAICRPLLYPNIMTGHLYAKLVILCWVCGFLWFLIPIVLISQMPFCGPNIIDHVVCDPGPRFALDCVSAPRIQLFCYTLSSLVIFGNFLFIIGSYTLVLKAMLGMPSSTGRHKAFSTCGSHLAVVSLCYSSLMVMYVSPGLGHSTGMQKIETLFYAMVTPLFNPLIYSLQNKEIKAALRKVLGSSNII
Procedure, shortened: as §1

Measured: odorant receptor agonist call;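 further: active if original authors judged signal statistically different from baseline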

CCCCCC(=O)C(C)C(C)=O (stereo not given)
inactive: all assays above
